# According to publication PMC9119696 (Nature chemical biology, 2021):
# Legend:
# GST-Pin1 = GST-Pin1 (Homo sapiens, UniProt Q13526); assay: Competitive fluorescence polarization; type: binding; details: 14 h incubation with recombinant full-length Pin1
# How it was run: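 GST-Pin1 (250 nM) preincubated 14 h at 4 °C with compound and 5 nM N-terminal fluorescein-labelled peptide probe (Bth-D-pThr-Pip-Nal). Buffer: 10 mM HEPES, 10 mM NaCl, 1% glycerol pH 7.4, 10 µg ml-1 BSA, 0.01% Tween-20, 1 mM DTT. Ki calculated from probe concentration, 85% probe bound and Pin1 concentration. Kinact from dose- and time-dependent runs. n = 3 samples ± s.e.m.; 2 experiments.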
# Pin1 = assay: Live cell competition pulldown; type: cell-based; details: PATU-8988T or HCT116 cells, 5 h
# How it was run: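 2.5 million cells per 10-cm plate, dosed next day with DMSO or test compound (5 h, or as indicated). Cells washed in cold PBS, scraped and lysed in HEPES pH 7.4/NP-40 buffer with TCEP. Lysate (500 µg) incubated with desthiobiotin probe (1 µM, 1 h, 4 °C), then streptavidin agarose (1.5 h, 4 °C). Pin1 pulldown detected by immunoblot.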
# PATU-8988T WT Pin1 cells = assay: 3D Matrigel dome antiproliferative assay; type: cell-based; details: 1 μM, 9-day treatment
# How it was run: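 1,000 cells per Matrigel dome, one dome per well, left 15 min at 37 °C to solidify. Medium with test compound renewed every 3 days. After 9 days, 3D CellTiter-Glo was added and the plate shaken 1 h at room temperature before reading luminescence. n = 9 biological replicates per condition.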
# PATU-8988T cells = assay: Cell cycle analysis; type: cell-based; details: 2.5 μM, 4 days
# How it was run: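 PATU-8988T cells treated 4 days with DMSO (0.1%), test compound or a non-covalent analogue (each 2.5 µM), with medium replaced on day 3; run in triplicate or more. Pulsed with 10 µM BrdU for 1 h, then fixed in 70% ethanol and denatured in 2 M HCl/0.5% Triton X-100 (30 min, RT). Neutralised with 0.1 M Na2B4O7 pH 8.5 and stained overnight at 4 °C with anti-BrdU-FITC. Counterstained with propidium iodide plus RNase A (each 50 µg ml-1) and analysed by FACS.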
# GST-Pin1, sequence (Q13526 whole entry): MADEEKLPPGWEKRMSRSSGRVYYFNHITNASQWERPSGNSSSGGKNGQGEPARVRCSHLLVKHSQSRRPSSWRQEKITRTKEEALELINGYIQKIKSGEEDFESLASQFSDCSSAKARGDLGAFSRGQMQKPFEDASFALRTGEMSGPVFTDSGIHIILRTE
smiles,measurement,setting,value
CC(=O)N(CC(C)(C)C)C1CCS(=O)(=O)C1 (stereo not shown) [Sulfopin-AcA],competition in FP assay,GST-Pin1,inactive
same,competition of Pin1 pulldown by DTB probe,Pin1,unable to outcompete Pin1 pulldown
same,antiproliferative activity in 3D Matrigel domes,PATU-8988T WT Pin1 cells,showed no effect in any of the tested systems
same,cells in S phase,PATU-8988T cells,did not show this effect
